# Screens deposited in PubChem BioAssay by Broad Institute.
# ARNT TACC3 PPI – disruptors of ARNT/TACC3 protein interaction, primary screen, biochemical, AlphaScreen, single concentration; AlphaScreen His-ARNT PAS-B/GST-TACC3 binding, luminescence; TACC3 fragment carries E629A point mutation; inhibition, % at 9.99 µM; 0.66% of 390,000 active; AID 623870, 2012;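 active = mean inhibition of replicates at least 50% and at least half of replicates each reaching 50%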;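 note: 0% = complete ARNT plus TACC3 wells and 100% = ARNT alone without TACC3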
# CAL PDZ FP-1 – untagged CAL PDZ binding inhibitors, primary screen, biochemical, fluorescence polarization, HTS | Golgi-associated PDZ and coiled-coil motif-containing protein (Homo sapiens), Q9HD26 | purified CAL PDZ, TMR-peptide fluorescence polarization, 1 h | inhibition, % at 24.9 µM | 0.92% of 300,000 active | AID 602252, 2012;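 active = mean inhibition of at least 30% with at least half of replicates also reaching 30%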;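 note: 0% = DMSO neutral control and 100% = excess unlabeled competitor peptide PRC23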
# DYRK1A inh – rat Dyrk1A kinase inhibitors, primary screen, biochemical, single point, plate reader; ADP-Glo luminescence, NFATc1 peptide; inhibition, % at 12.5 µM; 0.43% of 310,000 active; in the data active = inhibition above about 50%;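 note: plate controls were vehicle with enzyme for no effect and no enzyme for full effect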
# CAL PDZ FP-2 – CAL PDZ peptide-binding inhibitors, primary screen, biochemical, fluorescence polarization, Cer-tagged CAL PDZ, HTS | Golgi-associated PDZ and coiled-coil motif-containing protein (Homo sapiens), Q9HD26 | purified CAL PDZ, TMR-peptide fluorescence polarization, 1 h | inhibition, % at 20 µM | 0.02% of 330,000 active | AID 504414, 2011;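 active = highest replicate inhibition of at least 40%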;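 note: plate controls were DMSO neutral control wells for no effect and unlabeled competitor peptide control wells for full effect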
#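 System: tagged CAL PDZ domain. Schedule: 1 h room-temperature incubation prior to read. Signal: fluorescence polarization (mP). Measure: percent inhibition from loss of millipolarization.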
# Dyrk1A artifact – ADP-Glo luciferase interference without Dyrk1A, dose response, artefact control for Dyrk1A inhibitor project, biochemical, luminescence, cherry-pick, set 02 | 1,300 tested, under 10 active | AID 588348, 2011 | shares compounds with DYRK1A inh | ADP-Glo luciferase artifact assay, no Dyrk1A | AC50, µM (titrated, usually from 12 µM), inactives show at the top dose activity change, negative = inhibition;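 active = fitted half-maximal dose AC50 no more than ten times the top valid tested dose, with luminescence dropping as dose rises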
# Active calls of the source: *; nt = no result shown. In the library only some 1.4% were active in any assay of this set; here they are far more common.
SMILES,ARNT TACC3 PPI,CAL PDZ FP-1,DYRK1A inh,CAL PDZ FP-2,Dyrk1A artifact
O=C(CSc1ccccc1)N1CCCC(Nc2ccccc2)C1 (configuration not stated),0,61*,-3,1,nt
C[C@H]1CN([C@@H](C)CO)C(=O)Cc2cc(NC(=O)c3ccncc3)ccc2O[C@H]1CN(C)C(=O)Nc1ccc2c(c1)OCO2,-1,nt,nt,nt,nt
COc1cc(C(=O)Nc2cccc(-c3nncn3C)c2)cc(OC)c1OC,1,0,77*,0,10%
O=C1C(Cl)=C(NCCCN2CCOCC2)C(=O)c2ccccc21,15,-4,8,0,nt
C[C@@H]1CN([C@@H](C)CO)C(=O)c2cc(NS(=O)(=O)c3ccc(F)cc3)ccc2O[C@@H](C)CCCCO[C@H]1CN(C)C,-6,nt,nt,nt,nt
CCN1CCN(Cc2ccc(NC(=O)c3ccc(C)c(NC(=O)c4ccno4)c3)cc2C(F)(F)F)CC1,11,-10,18,-2,nt
CC(C)C[C@H]1COCCS(=O)(=O)N1Cc1cccc(Cl)c1,1,0,51*,0,8%
COc1ccc(/C=C2\SC(=S)N(CCCC(=O)Nc3ccc(O)cc3)C2=O)cc1,6,-5,1,-1,nt
CC(C)Oc1ccc(C(CC(=O)NCc2ccco2)c2ccccc2)cc1 (configuration not stated),17,nt,55*,-3,7%
Cn1c(C(=O)N2CCCC2)cc2c(=O)n(C)c3ccccc3c21,5,nt,75*,-1,9%
CCC(=O)N(C)C[C@@H]1Oc2cc(C#Cc3ccncc3)ccc2S(=O)(=O)N([C@@H](C)CO)C[C@@H]1C,-4,nt,nt,nt,nt
COc1ccc(OC)c(NC(=O)c2ccc3c(c2)OCO3)c1,-3,-1,-9,-1,nt
COCCCn1c(SCC(=O)NC2CCCCC2)nnc1-c1ccncc1,-3,-4,51*,-1,8%
COc1cccc(-c2nnc3sc(C4CCCCC4)nn23)c1,5,-3,53*,-5,6%
COC(=O)[C@]1(CC(C)C)N[C@H](c2ccc(-c3cccc(Cl)c3)cc2)[C@@H]2C(=O)N(C)C(=O)[C@@H]21,-13,4,56*,0,9%
Cc1ccc(S(=O)(=O)NCC[C@H]2CC[C@@H](NC(=O)Nc3cccc(F)c3)[C@H](CO)O2)cc1,-7,nt,nt,nt,nt
N=C(N)c1ccc(N=Nc2c(O)ccc3c2[nH]c2ccccc23)cc1,29,-3,78*,8,6%
C[C@@H]1CCCCO[C@H](CN(C)C(=O)CCCN(C)C)[C@@H](C)CN([C@H](C)CO)C(=O)c2cc(NC(=O)C3CCCCC3)ccc2O1,-7,nt,nt,nt,nt
O=C(C[C@H]1CC[C@H]2[C@@H](COC[C@H](O)CN2C(=O)c2cccnc2)O1)NCc1ccc(-c2ccccc2)cc1,-7,nt,nt,nt,nt
C[C@H]1CN([C@@H](C)CO)C(=O)c2cc(-c3ccc(F)cc3)cnc2O[C@H]1CN(C)Cc1cncnc1,-29,nt,nt,nt,nt
Oc1ccc2ccc3[nH]cnc3c2c1,4,-2,80*,0,11%
CCCC#Cc1cnc2c(c1)C(=O)N([C@H](C)CO)C[C@@H](C)[C@@H](CN(C)C(=O)NC1CCCC1)O2,5,nt,nt,nt,nt
CC(C)CC#Cc1cnc2c(c1)C(=O)N([C@H](C)CO)C[C@@H](C)[C@H](CN(C)C(=O)c1ccccc1)O2,1,nt,nt,nt,nt
COc1cccc(-c2nnc3n2N=C(C(C)(C)C)CS3)c1,-21,-2,79*,-1,8%
CC1CCC(NC(=O)c2cc(S(=O)(=O)N3CCCCC3)c[nH]2)CC1 (configuration not stated),-4,nt,57*,0,8%
SMILES,ARNT TACC3 PPI,CAL PDZ FP-1,DYRK1A inh,CAL PDZ FP-2,Dyrk1A artifact
COc1cc(-c2cc(=O)c3c(O)c(OC)c(OC)c(O)c3o2)ccc1O,1,-1,80*,-1,7%
O=C(Cn1c(-c2cncs2)nc2ccccc21)NCc1ccccc1,12,0,60*,1,10%
C/C(=N\Nc1nc2ccccc2s1)c1ccc(Br)s1,nt,-1,-4,-1,nt
C[C@@H]1O[C@@H](OC[C@@H]2O[C@H](Oc3c(-c4ccc(O)cc4)oc4cc(O)cc(O)c4c3=O)[C@@H](O)[C@H](O)[C@H]2O)[C@H](O)[C@H](O)[C@H]1O,-3,-5,72*,-1,7%
C=CCN=c1scc(-c2ccc(F)cc2)n1/N=C/c1ccccn1,31,-2,-2,-2,nt
C=CCSc1nc(NC)c2sccc2n1,-6,-3,58*,0,3%
O=C(CCc1c[nH]c2ccccc12)NCCc1ccccc1,-5,-3,3,-1,nt
Nc1cc(=O)[nH]c(=O)n1Cc1ccccc1,-2,0,6,-1,nt
C[C@H](CO)N1C[C@H](C)[C@@H](CN(C)S(=O)(=O)c2ccc(Cl)cc2)Oc2ccc(NS(=O)(=O)c3ccc(Cl)cc3)cc2CC1=O,15,nt,nt,nt,nt
CCC(=O)N(C)C[C@@H]1Oc2ncc(-c3ccccc3C)cc2C(=O)N([C@H](C)CO)C[C@@H]1C,-5,nt,nt,nt,nt
Cc1nc2c(ccc3nc(NC(=O)Cc4ccccc4)sc32)s1,4,nt,68*,-6,6%
COc1ccc2c(c1)[nH]c1c(Cl)ncnc12,6,0,65*,-3,11%
COc1cc(C(=O)NCC(=O)OCC(=O)Nc2nnc(-c3ccccc3)o2)cc(OC)c1OC,nt,-4,-3,-3,nt
CNC[C@@H]1Oc2cc(-c3ccccc3F)ccc2S(=O)(=O)N([C@@H](C)CO)C[C@H]1C,3,nt,nt,nt,nt
C[C@@H]1CN([C@H](C)CO)C(=O)c2cc(C#CC3CCCCC3)cnc2O[C@@H]1CN(C)C(=O)Nc1ccccc1,10,nt,nt,nt,nt
CC(C)(C)C1=Nn2c(nnc2-c2ccccc2F)SC1,-10,nt,52*,-1,6%
COc1ccc2[nH]c3c(C)c4ccncc4c(C)c3c2c1,8,2,56*,6,10%
O=C(O)c1ccc2c(c1)S(=O)(=O)c1cc(Cl)ccc1C2=O,-1,-1,66*,-1,7%
COc1ccc(-c2cn[nH]c2C)cc1,-7,-10,63*,1,8%
Cc1cccc(Nc2ncnc3nc[nH]c23)c1,-8,nt,19,-2,nt
C[C@H](CO)N1C[C@H](C)[C@@H](CN(C)CC2CC2)Oc2c(NC(=O)C3CCOCC3)cccc2C1=O,18,nt,nt,nt,nt
Fc1ccc(-c2nnc3sc(C4COc5ccccc5O4)nn23)cc1 (configuration not stated),36,nt,68*,-6,7%
CO/N=C/c1ccc(Oc2ccc([N+](=O)[O-])cc2[N+](=O)[O-])c(OC)c1,0,-3,-6,-3,nt
Cc1ccccc1/C=N/n1c(-c2cc(-c3ccccc3)n[nH]2)n[nH]c1=S,-8,nt,6,-1,nt
O=c1c2c3c(sc2n2c(=S)[nH]nc2n1-c1ccccc1)CCC3,-9,nt,55*,-1,9%
CCOC(=O)NC(=O)/C(N=Nc1cc(C)cc(C)c1)=C(\C)O,-3,0,-2,0,nt
CCCN(C)C[C@H]1OCCCC[C@H](C)Oc2ccc(NC(=O)Cc3ccccc3)cc2C(=O)N([C@@H](C)CO)C[C@H]1C,22,nt,nt,nt,nt
Cc1ccc(C(=O)Nc2ccnc(-c3cccnc3)n2)cc1,-3,-2,60*,-1,9%
